CendR NRP1 mod: modulators of CendR peptide binding to human neuropilin-1 | O14786 | FAM-RPARPAR peptide binding to NRP-1, fluorescence polarization | inhibition, % at 25 µM | 360,000 compounds, 0.85% hits | AID 602438;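 active = inhibition or corrected inhibition above about 18%, plus a signal ratio from 0.5 to 1.5, limit read from the data, passing the limit was not always enough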
PLCg1 inh: PLC-gamma1 (human) inhibition, primary screen. P19174. purified PLC-gamma1, fluorogenic substrate, fluorescence. inhibition, % at 12.2 µM. 370,000 compounds, 0.84% hits; in the data active = inhibition above about 9.5%
Tn6 DDE FP: inhibitors of Tn6 peptide binding to human fibrin DD(E); 370,000 compounds, 0.21% hits; inhibition, % at 8.3 µM; Fibrin DD(E) TRITC-Tn6 fluorescence polarization displacement; P02675;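 active = inhibition above a per-campaign cutoff: mean of compounds within control limits plus 3 SD, cut at about 15% in these data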;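 also: 0% = median of all compound wells on the plate and 100% = blocking peptide control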
KLK7 zymogen act: proKLK7 (human) activation, primary screen; purified proKLK7, EDANS-DABCYL substrate fluorescence; 100% is mature enzyme control, 0% vehicle; activation, % at 7 µM; 370,000 compounds, 0.9% hits; AID 652039;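 active = activation above the mean of all tested compounds plus 3 SD, computed per campaign excluding outliers beyond control limits, cut at about 13% in these data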
Tn7 DDE FP: inhibitors of Tn7 peptide binding to human fibrin DD(E); FP displacement of FITC-Tn7 peptide from fibrin DD(E); 0% = median of compound wells per plate; inhibition, % at 8.3 µM; 370,000 compounds, 0.13% hits;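 active = inhibition above the mean of compounds falling within the control limits plus 3 SD of them, cut at about 14% in these data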;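 also: 0% = plate median of compound wells and 100% = 10 µM Aha-Tn7 peptide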
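Assay system: Human fibrin DD(E) protein | Medium: Tris buffer with calcium and detergent, pH 7.8 | Reagent: 0.1 µM fluorescent Tn7 | Compound dosing: Single point at 8.3 µM | Times: 10 min preincubation, 3 h with tracer, room temperature | Detection: Fluorescence polarization of the labelled Tn7 tracer | Controls: Aha-Tn7 high control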
PLC-beta3 inh: blocks human PLC-beta3 enzyme activity; Q01970; Purified PLC-beta3, fluorogenic substrate, fluorescence; inhibition, % at 12.2 µM; 370,000 compounds, 0.18% hits; AID 720704; in the data active = inhibition above about 11%;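 also: 0% = median of compound wells on plate and 100% = full blocker control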
Target sequence (Q01970 whole entry, looked up): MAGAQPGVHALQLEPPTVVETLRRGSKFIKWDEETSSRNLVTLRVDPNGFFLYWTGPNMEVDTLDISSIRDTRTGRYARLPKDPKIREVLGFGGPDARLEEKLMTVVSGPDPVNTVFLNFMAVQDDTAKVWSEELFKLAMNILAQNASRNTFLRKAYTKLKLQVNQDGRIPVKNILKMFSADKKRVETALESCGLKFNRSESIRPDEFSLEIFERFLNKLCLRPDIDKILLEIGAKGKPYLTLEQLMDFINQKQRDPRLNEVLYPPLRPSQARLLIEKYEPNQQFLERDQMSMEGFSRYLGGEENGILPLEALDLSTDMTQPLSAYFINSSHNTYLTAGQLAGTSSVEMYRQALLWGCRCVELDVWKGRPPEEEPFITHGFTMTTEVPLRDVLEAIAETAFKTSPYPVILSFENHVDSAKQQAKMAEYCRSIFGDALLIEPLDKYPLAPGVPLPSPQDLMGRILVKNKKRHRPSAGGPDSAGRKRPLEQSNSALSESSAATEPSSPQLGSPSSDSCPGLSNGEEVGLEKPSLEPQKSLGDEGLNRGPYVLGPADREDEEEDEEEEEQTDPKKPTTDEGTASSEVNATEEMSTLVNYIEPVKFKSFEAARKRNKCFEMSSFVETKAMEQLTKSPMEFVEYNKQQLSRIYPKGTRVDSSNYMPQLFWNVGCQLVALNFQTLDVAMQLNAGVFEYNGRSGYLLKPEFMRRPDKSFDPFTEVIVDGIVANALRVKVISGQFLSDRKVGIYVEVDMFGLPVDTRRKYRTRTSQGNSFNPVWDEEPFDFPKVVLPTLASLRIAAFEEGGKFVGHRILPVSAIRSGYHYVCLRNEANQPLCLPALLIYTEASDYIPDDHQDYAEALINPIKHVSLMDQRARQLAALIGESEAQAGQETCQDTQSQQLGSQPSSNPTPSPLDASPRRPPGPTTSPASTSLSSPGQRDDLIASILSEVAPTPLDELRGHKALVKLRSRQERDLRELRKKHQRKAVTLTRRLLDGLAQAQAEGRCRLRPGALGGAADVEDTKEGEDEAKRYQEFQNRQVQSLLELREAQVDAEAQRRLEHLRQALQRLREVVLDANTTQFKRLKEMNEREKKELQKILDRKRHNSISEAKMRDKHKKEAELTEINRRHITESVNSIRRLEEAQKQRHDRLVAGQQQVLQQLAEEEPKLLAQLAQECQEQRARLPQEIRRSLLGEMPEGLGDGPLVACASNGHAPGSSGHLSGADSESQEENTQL
proKLK7 act conf: proKLK7 activation, confirmation; shares compounds with KLK7 zymogen act; purified proKLK7, EDANS-DABCYL substrate fluorescence; scaled: vehicle 0, mature enzyme 100; activation, % at 7 µM; 3,200 compounds, 68% hits;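 active = activation, as change over the incubation, above the mean of all tested compounds plus 3 SD, cut at about 13% in these data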
EDANS interfere: optically interferes with EDANS-DABCYL signal, flagging KLK7 hits; AID 686952; 3,200 compounds, 80% hits; EDANS-DABCYL substrate fluorescence interference, no enzyme, 4 h; solvent 0%, active enzyme control 100%; shares compounds with KLK7 zymogen act; activation, % at 7 µM;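 active = activation above the all-compound mean plus 3 SD, ignoring values outside control-based bounds, cut at about 4.8% in these data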;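 also: value is the 4 h activation minus the activation read at time zero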
K7 EDANS ctr: optically interferes with EDANS-DABCYL fluorescence, kallikrein-7 activator counter-screen; EDANS-DABCYL peptide fluorescence interference, no enzyme; 250 compounds, 20% hits; EC50, µM; shares compounds with KLK7 zymogen act; AID 720493;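 active = compounds that raise the fluorescence signal in this interference counterscreen, with EC50 at or below 10 µM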;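 also: intact quenched peptide substrate alone read at 355 nm excitation and 520 nm emission; signal is fluorescence gain from T0 to T4 after four hours at room temperature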
* hit, by the source's call; i = inactive; · = no result given. Sampled rows, rich in hits. Any-hit rate of the full collection: about 3%.

SMILES	CendR NRP1 mod	PLCg1 inh	Tn6 DDE FP	KLK7 zymogen act	Tn7 DDE FP	PLC-beta3 inh	proKLK7 act conf	EDANS interfere	others
CC(CC(=O)Nc1ccc2c(c1)c(=O)n(C)n2Cc1ccc(F)cc1)C(F)(F)F (stereo unspecified)	-10	-273	1	16*	2	-353	-8	-11
CC(=O)N1CCN(S(=O)(=O)c2cccc(C(=O)NNC(=O)Cn3nc(C)cc3C)c2)CC1	0	-6	9	-1	5	-3	·	·
O=C(NNC(=O)c1cc(-c2ccco2)nc2ccccc12)c1ccccc1	-7	i	-3	141*	4	i	51*	70*
COc1cc2c(cc1OC)C(C)=NCC2	-2	i	19*	115*	5	i	62*	77*
Cc1cc(=O)oc2cc(OC(=O)C3CCN(C(=O)c4ccc(F)cc4)CC3)ccc12	5	i	-3	14*	0	i	427*	378*
CCOc1ccc(CCNC(=O)COC(=O)c2nccnc2N)cc1OCC	-10	-32	0	30*	-1	-50	63*	55*
CCOP(=O)(OCC)C(NC(=O)c1cccs1)C(F)(F)F (stereo unspecified)	-6	-4	-12	167*	0	-1	241*	247*
COc1ccc2nc(N3CCC(C)CC3)c(C#N)cc2c1	1	-182	-9	-14	-4	-246	·	·
C=CCN(C(=O)[C@@H](C1CC1)[C@@H](O)c1ccc(Cl)cc1)c1ccccc1	·	0	-2	0	2	1	·	·
CCCn1nc2cc(C(=O)NCc3ccc(C)cc3)ccc2c1OC	-1	-256	2	-1	0	-368	·	·
CC(=O)c1cc2c(cc1NS(=O)(=O)c1ccccc1Br)OCO2	-8	-4	3	41*	-1	-13	15*	5.3*	K7 EDANS ctr=>70
Cc1cc(C(=O)COC(=O)CNC(=O)c2ccc(Cl)c(Cl)c2)c(C)n1Cc1ccco1	-2	-1	1	0	6	-3	·	·
COc1ccc(CCN(C)C2CCCN(C(=O)CCSC)C2)cc1OC (stereo unspecified)	5	2	10	-1	8	-4	·	·
COC(=O)C1=CN(C)C=C(C(=O)OC)C1c1ccsc1	-6	i	3	33*	-5	i	16*	24*
CC[C@H]1OC(=O)[C@H](C)[C@@H](O[C@H]2C[C@@](C)(OC)[C@@H](O)[C@H](C)O2)[C@H](C)[C@@H](O[C@@H]2O[C@H](C)C[C@H](N(C)C)[C@H]2O)[C@](C)(OC)C[C@@H](C)C(=O)[C@H](C)[C@@H](O)[C@]1(C)O	-9	-1	-1	0	4	-2	·	·
COc1ccc(-c2noc3c2-c2nc(-c4ccccc4C)sc2CC3)cc1	·	0	-5	0	6	0	·	·
COc1ccc(CCNCC(O)COc2cccc(C)c2)cc1OC (stereo unspecified)	·	-2	4	0	0	2	·	·
COP(=O)(c1ccc(N(C)C)cc1)C(O)c1ccccc1 (stereo unspecified)	-9	-3	-3	29*	-7	-2	0	0
COc1ccc(-n2c(SCC(=O)N3CCCCC3C)nnc2-c2ccncc2)cc1 (stereo unspecified)	·	-2	-2	1	1	1	·	·
COC(=O)C1=C(C)N(Cc2ccccc2C(F)(F)F)C(=NCC2CC2)NC1CCc1ccccc1 (stereo unspecified)	·	-1	-13	1	2	-1	·	·
COc1ccc(OCC(O)COc2ccc(C(=O)O)cc2)cc1 (stereo unspecified)	-1	4	-1	0	3	6	·	·
Cc1ccc(OCC(=O)Nc2ccc(S(=O)(=O)N3CCCCC3)cc2)c([N+](=O)[O-])n1	1	2	1	-1	-1	3	·	·
CC(=O)Oc1cc2oc(=O)cc(C)c2cc1OC(C)=O	-21	i	0	68*	5	i	77*	90*
CCOC(=O)NN1C(=O)c2ccccc2NC1c1cccs1 (stereo unspecified)	5	-289	-3	14*	4	-380	16*	15*
CN1C(=O)c2cccc3c(S(=O)(=O)NCc4ccco4)ccc1c23	-8	i	1	21*	0	i	14*	14*
SMILES	CendR NRP1 mod	PLCg1 inh	Tn6 DDE FP	KLK7 zymogen act	Tn7 DDE FP	PLC-beta3 inh	proKLK7 act conf	EDANS interfere	others
COC(=O)c1c(C#N)c(N)nc2c1CCCC2	9	i	-4	78*	1	i	72*	75*
CCOC(=O)[C@]12CCCC3=C1N(CCC3)C(=O)[C@@H](CC(=O)N1CCCC1)C2	·	0	0	1	-2	-2	·	·
O=C(COC(=O)COc1ccccc1[N+](=O)[O-])Nc1ccc2c(c1)OCO2	6	-1	3	0	-2	2	·	·
CC(=O)c1cc2ccc(O)cc2oc1=O	13	-361	-5	20*	0	-478	27*	32*
CC(C)CCNC(=O)COc1ccc2c(c1)C(=O)CC(C)(C)O2	-2	i	-5	40*	-2	i	35*	47*
O=S1(=O)c2ccc(N3CC[C@@H](O)C3)cc2O[C@H]2CCN1C2	·	1	4	0	3	-2	·	·
Cc1ccccc1CN1CCN(S(=O)(=O)c2cccc3nsnc23)CC1	8	4	-5	0	1	-3	·	·
Cc1cc(NCCCCO)n2c(nc3ccccc32)c1C#N	-55	-295	-10	43*	-2	-343	47*	37*	K7 EDANS ctr=>70
Cc1cnn(-c2ccccc2)c1NC(=O)COCc1ccccc1	·	4	-4	0	4	6	·	·
CCc1cc(=O)oc2c3c(cc(OCC(=O)NCCCCCC(=O)O)c12)OC(C)(C)CC3	6	i	0	30*	4	i	57*	64*
CCN(CC)S(=O)(=O)c1ccc(-c2cn3ccccc3n2)cc1	-10	-194	-1	11	-9	-242	·	·
COCCCN1C(=O)C(CC(=O)NC2CCCCC2)CC(C(=O)N2CCCCCC2)=C1C (stereo unspecified)	-22	1	4	83*	-2	4	0	-1
CCCc1cc(=O)oc2c(C)c(O[C@@H]3O[C@H](CO)[C@@H](O)[C@H](O)[C@H]3O)ccc12	4	1	-4	0	-2	-8	·	·
Cc1ccc(-n2c(SCC(=O)Nc3cccc4ccccc34)nnc2-c2ccccc2)cc1	·	1	3	0	3	0	·	·
O=c1c2ccccc2c(/C=N/NS(=O)(=O)c2ccccc2)c(O)n1-c1ccccn1	133	-133	-8	46*	-2	-162	92*	94*
